Data from the EternaBench riboswitch data.

System: MS2 coat protein
Test: apparent Kd, MS2 coat protein; higher = weaker binding; RNA-MaP array; FMN 200 µM where present
Method in brief: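 Stalled E. coli RNA polymerase transcribed the designs on Illumina sequencing-chip clusters. SNAP-549-labelled MS2 coat protein was titrated from 0.7 or 1.5 nM, doubling to 3 µM, without and then with constant ligand, in 100 mM Tris-HCl pH 7.5, 80 mM KCl, 4 mM MgCl2, BSA, DTT, yeast tRNA and Tween-20. Per-cluster binding curves were fitted to green signal normalised to red-channel RNA signal and control-cluster median Fmax. The apparent Kd is the median of the filtered fits.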

[1] = designed as: OFF switch for flavin mononucleotide, no ligand
[2] = ligand present: flavin mononucleotide, designed as: OFF switch for flavin mononucleotide
[3] = designed as: ON switch for flavin mononucleotide, no ligand
[4] = ligand present: flavin mononucleotide, designed as: ON switch for flavin mononucleotide

Sequence: AAGUAGAUCCGAGGAUAUACAAGGCGGAAAUGCUACAUGAGGAUCACCCAUGUAGAAGGCGGAUCUACAGGUACUAAAGUACCA
- apparent Kd [1]: 6.71 nM
- apparent Kd [2]: 19.3 nM

Sequence: GUAGCAUUCUGAGGAUAUUCAUACCGGUAACGGACAUGAGGAUCACCCAUGUGGCGAAAGCCUUGGGAGAAGGCAGUAUGCUAC
- apparent Kd [3]: 171 nM
- apparent Kd [4]: 10 nM

Sequence: AAGAAAUGGGAGUGAUCUGGUUCCGAGGAUAUAGGCAUCGGUACAUGAGGAUCACCCAUGUCCGACUAGAAGGCGGACGGGUCC
- apparent Kd [3]: 34.1 nM
- apparent Kd [4]: 8.76 nM

Sequence: UCGAUAAGGAGAGGAUAUGGACAUGAGGAUCACCCAUGUACAUGGGAAUAUAUUCUGAAUUUUUACUAGAAGGCUUACAUAAAU
- apparent Kd [1]: 20.8 nM
- apparent Kd [2]: 17.1 nM

Sequence: UUAGAGGAUUGAGGAUAUGCAGAGAGAUUAUGCGCGUCGCGCACAUGAGGAUCACCCAUGUAAGAGCAGAAGGUAACUAUGAUC
- apparent Kd [1]: 24.3 nM
- apparent Kd [2]: 21.8 nM

Sequence: CAGUAAGUAUUGCGAGGGUAGGAGCAGGAUAUCCCAUUGGCCCUCACAUGAGGAUCACCCAUGUGGGAGAAGGGCUAUUACGUC
- apparent Kd [1]: 9.11 nM
- apparent Kd [2]: 22.5 nM

Sequence: UUUGGGUGGCUGGAGGAUAUCCUGGUUGUUACAUGAGGAUCACCCAUGUGCCGCGCGGUGCGCUGGGAGAAGGCUGGCGGCCGUU
- apparent Kd [3]: 130 nM
- apparent Kd [4]: 27.6 nM

Sequence: AUGGUACAUGAGGAUCACCCAUGUUAGGAUAUCGCGUGAGGUAAAACUUACACACACACGAGAAGGGACGACAU
- apparent Kd [1]: 65.2 nM
- apparent Kd [2]: 46.7 nM

Sequence: AAUUAUUUUUGAGGAUAUCGUGGUGAAACACCACGAGAAGGCGAGAUACACAUGAGGAUCACCCAUGUGAGCCUGAUGCUUAUG
- apparent Kd [1]: 16.1 nM
- apparent Kd [2]: 14.4 nM

Sequence: GUAGCAUACCGAGGAUAUCUAUACCGGAAACGGACAUGAGGAUCACCCAUGUGGCGAAAGCCUUGGGAGAAGGCGGAAUGCUAC
- apparent Kd [3]: 20.8 nM
- apparent Kd [4]: 11.6 nM

Sequence: UCCAGGCGAGGAUAUACAAAGAUUUUUUCGUUUUGUCUCGAACAUGAGGAUCACCCAUGUAGAAGGUGCUGCUG
- apparent Kd [1]: 57.5 nM
- apparent Kd [2]: 52.9 nM

Sequence: ACUGCAUAGGCAGGAUAUGCAAAAGCAGAUGCAAAGCAUUUGUAAAACACAUGAGGAUCACCCAUGUAGAAGGGCCUGUGCAGU
- apparent Kd [1]: 21 nM
- apparent Kd [2]: 20.7 nM

Sequence: CCGAGUGGCGUACAGGAUAUGUUGCAUGGAACAUGAGGAUCACCCAUGUAUUUGCUCCCGCAUACGCAGAAGGGUGCGUCCUGGG
- apparent Kd [3]: 142 nM
- apparent Kd [4]: 25.4 nM

Sequence: AGAAACUACGAGAAGGACAUGUGAACCUUCAACUACAUGAGGAUCACCCAUGUAGGAUAUCGUAGUUUCAGGAUCGUGAGAUCA
- apparent Kd [1]: 5.93 nM
- apparent Kd [2]: 6.44 nM

Sequence: GUCCUCAUGACAUGAGGAUCACCCAUGUAUUAUUUGUUAACUGAGGAUAUACUCUUAAUUUUUAUGUAGAAGGCAGAUUCGGUC
- apparent Kd [1]: 35.6 nM
- apparent Kd [2]: 39.9 nM

Sequence: UGCUACGUUUCGUAGCAGCUAGGUGAGGAUAUUCAAUUUUUCACAUGAGGAUCACCCAUGUAUGUGAAGAAGGCGCCUAGAAAU
- apparent Kd [3]: 12.8 nM
- apparent Kd [4]: 4.8 nM

Sequence: GAUGCUAUCCGAGGAUAUUCAUACCGGAAACGGACAUGAGGAUCACCCAUGUGGCGAAAGCCUUGGGAGAAGGCGGAUAGCAUC
- apparent Kd [3]: 581 nM
- apparent Kd [4]: 23.4 nM

Sequence: UGGUACUAGGUAGGAUAUGGGAAGAUACAUGAGGAUCACCCAUGUUUAAGAAUGCCGAGAGGCAACUAGAAGGCCCUAGUACCU
- apparent Kd [3]: 652 nM
- apparent Kd [4]: 78.9 nM

Sequence: AAAAAGUGAGGAUAUACAUGAGGAUCACCCAUGUUAAAAAAGGAAAAAAAAAAAAAAUGUAGAAGGCGCAAAAA
- apparent Kd [1]: 45.3 nM
- apparent Kd [2]: 44 nM

Sequence: GCUGGACAAGGAUAUGCAUUCGUGCUUCGGCACGUAAGGUCACAUGAGGAUCACCCAUGUAGAAGGUGUCCAGC
- apparent Kd [1]: 18.6 nM
- apparent Kd [2]: 34 nM

Sequence: UGUUGUAUUACAGGAUAUCUAUUGUUUUAAUUUAGAGAAGGGUAUUCACAUGAGGAUCACCCAUGUAUAUACGAGGAAGUUGUG
- apparent Kd [3]: 54 nM
- apparent Kd [4]: 61 nM

Sequence: GUUUUGGGAGGAUAUAUGUGGAUUAUUUUCGUAUGUUGUUUACAUGAGGAUCACCCAUGUAGAAGGUCUAGAGC
- apparent Kd [1]: 68.3 nM
- apparent Kd [2]: 198 nM

Sequence: CCAACUGGAGGAUAUGCAGCGGCGGUCUCUUGGUUUGCAUUACAUGAGGAUCACCCAUGUAGAAGGCCGGUUGU
- apparent Kd [1]: 117 nM
- apparent Kd [2]: 201 nM

Sequence: CUGAUGUGAGGAUAUCGGGCUACAGCCCUGCUGCUAGCAAACGAGAAGGCACAUGAGGAUCACCCAUGUGAUAG
- apparent Kd [1]: 21.6 nM
- apparent Kd [2]: 24.3 nM

Sequence: AUCCGGCGUGUAGGAUAUGGAAACGAUUAGGAUCCAGAAGGACAUGAGGAUCACCCAUGUACAUGUAAACAGUCAUCACCGGAA
- apparent Kd [1]: 14.5 nM
- apparent Kd [2]: 52.2 nM

Sequence: AUCAGCUCGUCAGGAUAUACGUCACUGCGUCAGCAGUGUGGUAAGUUCACAUGAGGAUCACCCAUGUAGAAGGGACGAGCUGAU
- apparent Kd [1]: 4.98 nM
- apparent Kd [2]: 7.14 nM

Sequence: GGAUGACAAAGUCAUCCUUAACGAACAUGAGGAUCACCCAUGUAGGAUAUGCUUCUCAAAGAGAAGCAGAAGGACAUGUGCCUU
- apparent Kd [1]: 33.3 nM
- apparent Kd [2]: 256 nM

Sequence: AUCAGCUCGUCAGGAUAUACGCCACUGCGUCAGCAGUGUGGUAAGAUCACAUGAGGAUCACCCAUGUAGAAGGGACGAGCUGAU
- apparent Kd [1]: 10.9 nM
- apparent Kd [2]: 147 nM

Sequence: CCGCUCGAAGGAUAUACAAUCCUCAGACUCUUCGACCAAAGACAUGAGGAUCACCCAUGUAGAAGGUCGGCGGA
- apparent Kd [1]: 13.3 nM
- apparent Kd [2]: 25.9 nM

Sequence: AAGCUGGUAGGAUAUACUAGGGCGAUUAAUACGCCGAUAGUACAUGAGGAUCACCCAUGUAGAAGGGCCAGAAA
- apparent Kd [1]: 27.5 nM
- apparent Kd [2]: 22.1 nM

Sequence: GUCAGCUCGUGAGGAUAUACAUCACUGCUUCGGCAGUGUAUUAAGAUAACAUGAGGAUCACCCAUGUAGAAGGCACGAGCUGAU
- apparent Kd [1]: 17 nM
- apparent Kd [2]: 28.5 nM

Sequence: GUCCUUUCUGAGGAUAUUAUCCUUUCCGAUUGAUAAGAAGGCAGUACAUGAGGAUCACCCAUGUGGGUUGUCUG
- apparent Kd [1]: 29.8 nM
- apparent Kd [2]: 38.3 nM

Sequence: CCUGGCUUAGGAUAUACAGGAUCCGGGAACCCGGAAGUGAAACAUGAGGAUCACCCAUGUAGAAGGAAGAAAGC
- apparent Kd [1]: 28.8 nM
- apparent Kd [2]: 16.5 nM

Sequence: GUCAGCUCGUGAGGAUAUACAACAAUGCUUCGGCAGUGUAUUAAGAUCACAUGAGGAUCACCCAUGUAGAAGGCACGAGCUGAU
- apparent Kd [1]: 7.66 nM
- apparent Kd [2]: 73.7 nM

Sequence: AUACUGAGCGUAAAUUACCUUAACAUGAGGAUCACCCAUGUGGAGGAUAUUGACCUAGCAAAGCUCGAGAAGGCCACUGGGAUG
- apparent Kd [1]: 17.5 nM
- apparent Kd [2]: 18.1 nM

Sequence: GGAUAGGACAGAGGAUAUACGUCCUAGAGAUACUAGCAAAAUUUCCUCACAUGAGGAUCACCCAUGUAGAAGGCUGUCCUAUCG
- apparent Kd [1]: 12.6 nM
- apparent Kd [2]: 141 nM

Sequence: CGUCGAUACCAGAAGGACAUGAGGAUCACCCAUGUAGGAUAUGGGUGACCGGGAUGGUGGACACGGUGCCCGGGCACAUGCGAC
- apparent Kd [3]: 81.8 nM
- apparent Kd [4]: 14.9 nM

Sequence: UCCCGUUGUCAGAAGGCUCCUCGGAACCCGAGGAGAGGAUAUGACACAUGAGGAUCACCCAUGUGCCCGGUCGUGACAAAGGUG
- apparent Kd [1]: 13.4 nM
- apparent Kd [2]: 146 nM

Sequence: ACCUUACUGGUCAGGAUAUACAGUCUUUGGUGGGUGUAGAAGGGACAUGAGGAUCACCCAUGUAGGUUGCAGCA
- apparent Kd [1]: 175 nM
- apparent Kd [2]: 153 nM

Sequence: GCGAAUCAGUGAGGAUAUACAUAAAUUAUAACAGUAGAAGGCACAUACCUCAAGACAUGAGGAUCACCCAUGUGACAUAUCGCU
- apparent Kd [1]: 258 nM
- apparent Kd [2]: 488 nM

Sequence: AUUGCUCGAGAGAAGGGAACAUGAGGAUCACCCAUGUUACCUCACCUGGUGACGGAACUCCAAGUUCAGGAUAUCUCGAACGAU
- apparent Kd [1]: 5.63 nM
- apparent Kd [2]: 8.13 nM

Sequence: UUCGUGUGACAGAAGGGUCUUUCAGGCUGGGAGGCAGGAUAUGUGACAUGAGGAUCACCCAUGUUGGUAUCGUCUGUGUGUACG
- apparent Kd [1]: 6.7 nM
- apparent Kd [2]: 14.6 nM

Sequence: AAAACUGGAGGAUAUACAUGAGGAUCACCCAUGUGUGGAUGGGCUGUGUCGGCGUCAGGUAGAAGGCCACAAAA
- apparent Kd [1]: 70 nM
- apparent Kd [2]: 130 nM

Sequence: GAGGAAAGGUAGCCCGACGUACCAGCAGAAGGGUGAUCAGACAUGAGGAUCACCCAUGUAGGAACACAGGAUAUGCAUGCACUU
- apparent Kd [3]: 80 nM
- apparent Kd [4]: 27.8 nM

Sequence: UAAAAGACUAGCAAAUAGACCUUCACAUGAGGAUCACCCAUGUAGGAUAUGAGCAGAAAAUCUGCUCAGAAGGACAUGCUAGUC
- apparent Kd [1]: 3.38 nM
- apparent Kd [2]: 3.6 nM

Sequence: AUGUGGUGCGUAGGAUAUCAUUAAAGAAAACCCUGAGAAGGACGUGAGGACAUGAGGAUCACCCAUGUGGAUCACCCAUGUCAU
- apparent Kd [1]: 320 nM
- apparent Kd [2]: 285 nM

Sequence: GUAGCAUACCGAGGAUAUUCAUAGAAUAAAUAAACAUGAGGAUCACCCAUGUGGCGAAAGCCUAGGGAGAAGGCGGAAUGCUAC
- apparent Kd [3]: 183 nM
- apparent Kd [4]: 20.3 nM

Sequence: GCAUGCAAGUAGAAGGACGGAUAUUUUGAUACCGUAGGAUAUGCAGAAUCAUAUCCACAUGAUAACAUGAGGAUCACCCAUGUA
- apparent Kd [1]: 15 nM
- apparent Kd [2]: 13.7 nM
